Assay results published in ChEMBL document CHEMBL1154183, “Structure-based optimization of potent and selective inhibitors of the tyrosine kinase erythropoietin producing human hepatocellular carcinoma receptor B4 (EphB4)” (J Med Chem, 2009).
Each block holds one compound with its values, some of them ahead of it.

Legend:
[1] = biological target: Proto-oncogene tyrosine-protein kinase Src (Homo sapiens) (UniProt P12931); test: Inhibition of Src assessed as remaining enzyme activity at 3 uM relative to DMSO
Proto-oncogene tyrosine-protein kinase Src (Homo sapiens), sequence (P12931 2-536 limits assumed): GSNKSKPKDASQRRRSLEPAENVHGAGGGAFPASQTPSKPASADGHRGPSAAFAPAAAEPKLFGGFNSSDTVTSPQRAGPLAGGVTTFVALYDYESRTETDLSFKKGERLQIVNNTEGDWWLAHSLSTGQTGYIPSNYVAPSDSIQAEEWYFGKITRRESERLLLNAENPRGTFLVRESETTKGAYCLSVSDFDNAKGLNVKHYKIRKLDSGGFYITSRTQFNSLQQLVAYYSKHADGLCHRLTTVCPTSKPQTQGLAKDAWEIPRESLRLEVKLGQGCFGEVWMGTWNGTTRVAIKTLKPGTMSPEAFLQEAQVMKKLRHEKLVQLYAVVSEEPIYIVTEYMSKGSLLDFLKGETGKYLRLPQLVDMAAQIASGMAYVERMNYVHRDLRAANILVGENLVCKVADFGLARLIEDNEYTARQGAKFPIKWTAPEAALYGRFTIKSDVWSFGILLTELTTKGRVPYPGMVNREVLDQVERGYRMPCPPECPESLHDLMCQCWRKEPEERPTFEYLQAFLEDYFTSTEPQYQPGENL

[2] = biological target: 3-phosphoinositide-dependent protein kinase 1 (Homo sapiens) (UniProt O15530); test: Inhibition of PDK1 assessed as remaining enzyme activity at 3 uM relative to DMSO
[3] = biological target: Ribosomal protein S6 kinase alpha-1 (Homo sapiens) (UniProt Q15418); test: Inhibition of RSK1 assessed as remaining enzyme activity at 3 uM relative to DMSO
[4] = biological target: Mitogen-activated protein kinase kinase kinase 9 (Homo sapiens) (UniProt P80192); test: Inhibition of MLK1 assessed as remaining enzyme activity at 3 uM relative to DMSO
Procedure, shortened: (§1)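 Radiometric kinase assay run robotically at room temperature for 30 min. Contained 10 mM magnesium acetate and [γ-33P]ATP (800 cpm/pmol) at 5, 20 or 50 μM, chosen per kinase to be at or below its ATP Km. Reactions were started with MgATP, stopped with orthophosphoric acid and spotted onto P81 filters. Result is mean % activity of duplicates at one inhibitor concentration versus DMSO control.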

[5] = biological target: Fibroblast growth factor receptor 1 (Homo sapiens) (UniProt P11362); test: Inhibition of FGF-R1 assessed as remaining enzyme activity at 3 uM relative to DMSO
Procedure, shortened: (§2)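 Dundee kinase panel, radiometric: [γ-33P]ATP (800 cpm/pmol) at 5, 20 or 50 μM, at or below each kinase's ATP Km; 10 mM magnesium acetate; robotic, room temperature, 30 min. Reactions started with MgATP, stopped with orthophosphoric acid, spotted onto P81 filters. Inhibitor tested at a single concentration; mean % activity of duplicates relative to DMSO control.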

[6] = biological target: Inhibitor of nuclear factor kappa-B kinase subunit epsilon (Homo sapiens) (UniProt Q14164); test: Inhibition of IKKepsilon assessed as remaining enzyme activity at 3 uM relative to DMSO; procedure, shortened: as §2
Inhibitor of nuclear factor kappa-B kinase subunit epsilon (Homo sapiens), sequence (Q14164 whole entry): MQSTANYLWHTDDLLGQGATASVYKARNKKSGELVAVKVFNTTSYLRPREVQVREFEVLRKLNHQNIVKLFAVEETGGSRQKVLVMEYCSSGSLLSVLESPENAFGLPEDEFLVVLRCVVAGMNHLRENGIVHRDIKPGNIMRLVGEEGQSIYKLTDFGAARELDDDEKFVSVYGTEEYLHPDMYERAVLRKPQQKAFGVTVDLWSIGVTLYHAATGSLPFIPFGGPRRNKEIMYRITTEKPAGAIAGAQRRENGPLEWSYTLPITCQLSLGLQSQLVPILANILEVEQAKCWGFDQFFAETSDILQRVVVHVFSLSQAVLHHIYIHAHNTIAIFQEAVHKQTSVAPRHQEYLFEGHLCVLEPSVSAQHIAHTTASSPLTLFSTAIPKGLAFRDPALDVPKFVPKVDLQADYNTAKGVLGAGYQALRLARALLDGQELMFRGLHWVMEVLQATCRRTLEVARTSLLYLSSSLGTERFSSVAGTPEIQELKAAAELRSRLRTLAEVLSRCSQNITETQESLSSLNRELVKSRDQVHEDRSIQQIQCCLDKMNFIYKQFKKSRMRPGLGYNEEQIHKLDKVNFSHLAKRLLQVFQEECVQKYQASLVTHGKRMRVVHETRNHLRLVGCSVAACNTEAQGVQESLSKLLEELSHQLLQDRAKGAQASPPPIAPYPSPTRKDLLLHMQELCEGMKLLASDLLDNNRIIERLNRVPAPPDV

[7] = Inhibition of AMPK assessed as remaining enzyme activity at 3 uM relative to DMSO
Procedure, shortened: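 Panel assay run robotically at room temperature for 30 min with 10 mM magnesium acetate and [γ-33P]ATP (800 cpm/pmol) at 5, 20 or 50 μM, chosen per kinase to be at or below its ATP Km. Reactions were started with MgATP, stopped with orthophosphoric acid and spotted on P81 filters. Activity is the mean of duplicates at a single inhibitor concentration, as % of DMSO control.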

[8] = biological target: Mitogen-activated protein kinase 11 (Homo sapiens) (UniProt Q15759); test: Inhibition of p38beta assessed as remaining enzyme activity at 3 uM relative to DMSO
[9] = biological target: Receptor tyrosine-protein kinase erbB-4 (Homo sapiens) (UniProt Q15303); test: Inhibition of HER4 assessed as remaining enzyme activity at 3 uM relative to DMSO; procedure, shortened: as §2
[10] = biological target: Serine/threonine-protein kinase pim-3 (Homo sapiens) (UniProt Q86V86); test: Inhibition of PIM3 assessed as remaining enzyme activity at 3 uM relative to DMSO; procedure, shortened: as §1
[11] = biological target: Dual specificity testis-specific protein kinase 1 (Homo sapiens) (UniProt Q15569); test: Binding affinity to TESK1 assessed as percentage of kinase remaining bound to the bead at 1 uM by T7 phage display based binding assay
Dual specificity testis-specific protein kinase 1 (Homo sapiens), sequence (Q15569 whole entry, looked up, the tested form may be a part): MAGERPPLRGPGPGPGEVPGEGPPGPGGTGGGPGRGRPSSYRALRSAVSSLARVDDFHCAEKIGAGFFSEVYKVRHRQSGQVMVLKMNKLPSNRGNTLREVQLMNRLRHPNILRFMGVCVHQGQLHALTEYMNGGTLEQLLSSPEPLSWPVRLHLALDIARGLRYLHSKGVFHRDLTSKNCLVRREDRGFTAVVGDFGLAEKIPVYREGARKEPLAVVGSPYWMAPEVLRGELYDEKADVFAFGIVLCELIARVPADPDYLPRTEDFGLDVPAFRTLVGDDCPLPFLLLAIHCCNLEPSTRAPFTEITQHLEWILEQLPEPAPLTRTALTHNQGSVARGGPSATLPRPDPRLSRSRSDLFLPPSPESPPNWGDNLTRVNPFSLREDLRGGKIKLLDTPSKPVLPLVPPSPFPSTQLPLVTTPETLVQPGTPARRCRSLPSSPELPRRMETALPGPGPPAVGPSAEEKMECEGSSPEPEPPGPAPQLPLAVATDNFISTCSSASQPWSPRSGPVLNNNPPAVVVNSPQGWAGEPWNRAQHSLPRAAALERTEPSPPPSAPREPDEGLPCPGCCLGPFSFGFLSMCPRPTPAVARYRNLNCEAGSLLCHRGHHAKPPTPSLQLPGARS
Procedure, shortened: (§3)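 Competition binding assay run by a contract lab. Each kinase was expressed as a fusion to T7 phage, full-length for small kinases and catalytic domain for large ones. Phage were mixed with an immobilized known kinase inhibitor on streptavidin magnetic beads and with test compound at a single 1 μM. Kinase/phage still bound to the beads was quantified by qPCR and expressed as % of DMSO control.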

[12] = biological target: Mitogen-activated protein kinase 13 (Homo sapiens) (UniProt O15264); test: Inhibition of p38delta assessed as remaining enzyme activity at 1 uM relative to DMSO
[13] = biological target: RAC-beta serine/threonine-protein kinase (Homo sapiens) (UniProt P31751); test: Inhibition of PKBbeta assessed as remaining enzyme activity at 1 uM relative to DMSO; procedure, shortened: as §1
Ephrin type-A receptor 5 = Ephrin type-A receptor 5 (Homo sapiens, UniProt P54756); test: Inhibition of EphA5 by [gamma33-P]ATP based assay
Ephrin type-A receptor 5, sequence (P54756 whole entry): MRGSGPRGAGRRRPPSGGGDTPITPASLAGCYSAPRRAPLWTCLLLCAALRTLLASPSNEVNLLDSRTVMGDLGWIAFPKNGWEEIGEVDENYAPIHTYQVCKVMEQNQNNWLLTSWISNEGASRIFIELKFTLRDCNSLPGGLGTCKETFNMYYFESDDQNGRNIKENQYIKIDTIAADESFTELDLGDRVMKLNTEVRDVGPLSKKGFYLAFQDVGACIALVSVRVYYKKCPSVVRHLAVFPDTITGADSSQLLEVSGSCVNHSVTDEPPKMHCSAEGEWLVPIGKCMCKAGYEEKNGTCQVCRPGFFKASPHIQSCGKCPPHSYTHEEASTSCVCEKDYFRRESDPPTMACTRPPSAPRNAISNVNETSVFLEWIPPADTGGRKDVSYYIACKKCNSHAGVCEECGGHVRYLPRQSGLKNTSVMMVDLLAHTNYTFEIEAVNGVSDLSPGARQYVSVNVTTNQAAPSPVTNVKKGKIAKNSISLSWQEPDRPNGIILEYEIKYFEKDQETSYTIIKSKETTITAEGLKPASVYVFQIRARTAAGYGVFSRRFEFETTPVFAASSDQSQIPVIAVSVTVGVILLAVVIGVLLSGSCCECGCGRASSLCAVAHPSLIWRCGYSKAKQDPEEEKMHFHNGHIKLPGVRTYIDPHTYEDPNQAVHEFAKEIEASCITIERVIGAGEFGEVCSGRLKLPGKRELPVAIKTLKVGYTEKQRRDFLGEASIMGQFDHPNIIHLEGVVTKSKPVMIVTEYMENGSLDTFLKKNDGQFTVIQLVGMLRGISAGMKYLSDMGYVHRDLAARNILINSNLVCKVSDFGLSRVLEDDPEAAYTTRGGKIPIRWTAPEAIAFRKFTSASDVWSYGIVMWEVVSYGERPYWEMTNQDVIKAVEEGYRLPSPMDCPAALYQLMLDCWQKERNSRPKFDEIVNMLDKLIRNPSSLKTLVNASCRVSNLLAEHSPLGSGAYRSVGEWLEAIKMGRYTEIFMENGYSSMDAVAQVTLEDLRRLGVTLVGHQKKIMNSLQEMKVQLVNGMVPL
Procedure, shortened: (§4)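 Radiometric [γ-33P]ATP kinase assay against Eph kinases, following a protocol similar to the Mg-acetate/MgATP filter-binding method.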

[14] = biological target: Proto-oncogene tyrosine-protein kinase Src (Homo sapiens) (UniProt P12931); test: Inhibition of Src assessed as remaining enzyme activity at 1 uM relative to DMSO
[15] = biological target: Cyclin-dependent kinase 2 (Homo sapiens) (UniProt P24941); test: Inhibition of CDK2 assessed as remaining enzyme activity at 1 uM relative to DMSO; procedure, shortened: as §2
[16] = biological target: Serine/threonine-protein kinase PLK1 (Homo sapiens) (UniProt P53350); test: Inhibition of PLK1 assessed as remaining enzyme activity at 1 uM relative to DMSO
[17] = biological target: MAP kinase-interacting serine/threonine-protein kinase 1 (Homo sapiens) (UniProt Q9BUB5); test: Inhibition of MNK1 assessed as remaining enzyme activity at 1 uM relative to DMSO; procedure, shortened: as §1
MAP kinase-interacting serine/threonine-protein kinase 1 (Homo sapiens), sequence (Q9BUB5 whole entry, looked up): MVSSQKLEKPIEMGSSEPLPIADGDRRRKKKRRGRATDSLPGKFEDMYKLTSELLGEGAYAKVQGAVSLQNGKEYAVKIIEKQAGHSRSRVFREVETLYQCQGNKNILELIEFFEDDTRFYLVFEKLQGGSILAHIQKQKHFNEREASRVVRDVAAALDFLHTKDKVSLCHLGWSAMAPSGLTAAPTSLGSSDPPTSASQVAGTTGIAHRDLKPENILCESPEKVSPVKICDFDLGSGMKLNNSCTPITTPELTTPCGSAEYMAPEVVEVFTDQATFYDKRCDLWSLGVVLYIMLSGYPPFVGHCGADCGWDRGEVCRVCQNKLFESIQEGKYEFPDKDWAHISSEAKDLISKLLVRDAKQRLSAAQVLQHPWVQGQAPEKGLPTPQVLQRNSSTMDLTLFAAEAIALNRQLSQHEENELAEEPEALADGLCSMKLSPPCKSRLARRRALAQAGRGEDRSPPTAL

[18] = biological target: Epidermal growth factor receptor (Homo sapiens) (UniProt P00533); test: Binding affinity to EGFR assessed as percentage of kinase remaining bound to the bead at 1 uM by T7 phage display based binding assay
Procedure, shortened: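 Kinases expressed as T7 phage fusions (full-length for small kinases, catalytic domain for large). Phage mixed with an immobilized known kinase inhibitor on streptavidin magnetic beads plus test compound at a single 1 μM concentration. Ligand displacement from the ATP site was read by quantitative PCR as % kinase/phage still bead-bound versus DMSO control. Human kinases.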

[19] = biological target: Receptor tyrosine-protein kinase erbB-3 (Homo sapiens) (UniProt P21860); test: Binding affinity to ERBB3 assessed as percentage of kinase remaining bound to the bead at 1 uM by T7 phage display based binding assay; procedure, shortened: as §3
[20] = biological target: Calcium/calmodulin-dependent protein kinase kinase 2 (Homo sapiens) (UniProt Q96RR4); test: Inhibition of CAMKKbeta assessed as remaining enzyme activity at 1 uM relative to DMSO; procedure, shortened: as §2
[21] = biological target: Tyrosine-protein kinase ABL1 (Homo sapiens) (UniProt P00519); test: Binding affinity to phosphorylated ABL1 assessed as percentage of kinase remaining bound to the bead at 1 uM by T7 phage display based binding assay; procedure, shortened: as §3
[22] = biological target: Mitogen-activated protein kinase 3 (Homo sapiens) (UniProt P27361); test: Inhibition of ERK1 assessed as remaining enzyme activity at 1 uM relative to DMSO
Mitogen-activated protein kinase 3 (Homo sapiens), sequence (P27361 whole entry): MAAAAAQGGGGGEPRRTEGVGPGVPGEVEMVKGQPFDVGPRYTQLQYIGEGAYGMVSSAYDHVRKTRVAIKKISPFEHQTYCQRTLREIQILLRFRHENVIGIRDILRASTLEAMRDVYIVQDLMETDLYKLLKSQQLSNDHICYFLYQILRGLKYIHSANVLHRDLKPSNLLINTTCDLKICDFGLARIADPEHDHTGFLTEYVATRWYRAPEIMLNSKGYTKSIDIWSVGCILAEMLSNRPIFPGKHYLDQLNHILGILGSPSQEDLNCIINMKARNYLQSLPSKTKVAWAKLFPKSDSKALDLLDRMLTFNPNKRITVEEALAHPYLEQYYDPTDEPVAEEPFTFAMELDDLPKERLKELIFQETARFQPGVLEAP
Procedure, shortened: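 Radiometric kinase assay run robotically at room temperature for 30 min, linear in time and enzyme. Conditions: 10 mM magnesium acetate, [γ-33P]ATP (800 cpm/pmol) at 5, 20 or 50 μM per kinase, at or below its ATP Km. Started with MgATP and stopped with orthophosphoric acid, then spotted on P81 filters. Reported as mean % activity of duplicates versus DMSO controls.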

[23] = biological target: Insulin-like growth factor 1 receptor (Homo sapiens) (UniProt P08069); test: Inhibition of IGF-1R assessed as remaining enzyme activity at 1 uM relative to DMSO; procedure, shortened: as §2
Ephrin type-B receptor 2 = Ephrin type-B receptor 2 (Homo sapiens, UniProt P29323); test: Inhibition of EphB2 by [gamma33-P]ATP based assay; procedure, shortened: as §4
Ephrin type-B receptor 2, sequence (P29323 whole entry): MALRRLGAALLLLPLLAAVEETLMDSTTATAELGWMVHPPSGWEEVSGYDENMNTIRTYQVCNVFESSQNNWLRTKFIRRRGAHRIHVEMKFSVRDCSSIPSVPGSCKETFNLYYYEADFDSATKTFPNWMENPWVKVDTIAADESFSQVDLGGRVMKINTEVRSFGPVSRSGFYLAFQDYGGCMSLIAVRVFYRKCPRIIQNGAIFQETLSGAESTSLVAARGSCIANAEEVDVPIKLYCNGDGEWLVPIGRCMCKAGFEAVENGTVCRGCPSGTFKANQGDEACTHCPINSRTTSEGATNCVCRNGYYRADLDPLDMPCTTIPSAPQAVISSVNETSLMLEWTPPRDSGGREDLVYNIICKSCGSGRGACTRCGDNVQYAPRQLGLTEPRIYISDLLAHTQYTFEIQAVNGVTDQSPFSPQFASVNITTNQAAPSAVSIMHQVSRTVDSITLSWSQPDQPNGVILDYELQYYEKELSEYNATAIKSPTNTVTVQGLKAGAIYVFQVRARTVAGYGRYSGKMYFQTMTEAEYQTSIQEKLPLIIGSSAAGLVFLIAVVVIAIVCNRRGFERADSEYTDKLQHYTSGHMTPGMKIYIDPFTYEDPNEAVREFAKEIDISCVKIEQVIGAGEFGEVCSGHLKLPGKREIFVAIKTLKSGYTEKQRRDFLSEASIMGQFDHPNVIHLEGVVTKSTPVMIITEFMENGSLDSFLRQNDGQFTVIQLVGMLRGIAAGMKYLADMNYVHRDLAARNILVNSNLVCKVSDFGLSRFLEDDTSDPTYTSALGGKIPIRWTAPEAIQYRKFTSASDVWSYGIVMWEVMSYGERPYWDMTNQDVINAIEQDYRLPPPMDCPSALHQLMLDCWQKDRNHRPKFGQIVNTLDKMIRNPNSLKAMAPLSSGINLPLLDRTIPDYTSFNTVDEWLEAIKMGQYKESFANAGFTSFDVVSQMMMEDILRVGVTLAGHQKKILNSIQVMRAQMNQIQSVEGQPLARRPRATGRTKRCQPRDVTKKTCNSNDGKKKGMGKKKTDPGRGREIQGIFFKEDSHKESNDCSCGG

- Activity [1]: 12%
- Activity [2]: 109%
- Activity [3]: 83%
- Activity [4]: 85%
- Activity [5]: 90%
- Activity [6]: 101%
- Activity [7]: 92%
- Activity [8]: 93%
- Activity [9]: 45%
- Activity [10]: 111%
SMILES: COc1ccccc1-n1c(-c2ccccc2C)cn2c3c(=O)[nH]c(=O)n(C)c3nc12

- Activity [11]: 9.8%
- Activity [12]: 86%
- Activity [13]: 104%
- IC50 (Ephrin type-A receptor 5): 3 nM
- Activity [14]: 9%
- Activity [15]: 90%
- Activity [16]: 93%
- Activity [17]: 94%
- Activity [18]: 8.6%
- Activity [19]: 78%
- Activity [20]: 104%
- Activity [21]: 0.15%
- Activity [22]: 96%
- Activity [23]: 94%
- IC50 (Ephrin type-B receptor 2): 1.2 nM
SMILES: COc1ccccc1-n1c(-c2cc(O)ccc2C)cn2c3c(=O)[nH]c(=O)n(C)c3nc12
